Activity calls are given as the source filed them. No cut-off for these calls is given here.
Experiments:
Type in all cases: cell-based
[1] = test system: F11; experiment: Blockade of sodium channel in mouse rat hybrid F11 cells by whole-cell patch clamp technique
Summary of the method: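 F11 cells (mouse neuroblastoma N18TG-2 × rat DRG hybrid) grown in DMEM with 4.5 g/L glucose and 10% FCS at 37 °C, 5% CO2. Cells were plated and incubated about 24 h before whole-cell recording. Pipette solution was K-aspartate based at pCa 7 with 1 mM MgATP. Compounds came from 300 mM DMSO stocks, with DMSO at 1:2000 final, and were delivered by local perfusion. Capacitance and series resistance were compensated 85–95%.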

[2] = test system: F11; experiment: Blockade of delayed rectifier potassium channel in mouse rat hybrid F11 cells at 90 uM by whole-cell patch clamp technique
Summary of the method: (§1)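 F11 cells (mouse neuroblastoma N18TG-2 × rat DRG) grown in DMEM with 4.5 g/L glucose and 10% FCS at 37 °C, 5% CO2, and plated about 24 h before recording. Whole-cell clamp with compensated capacitance and series resistance. Pipette: K-aspartate 130 mM, EGTA 10 mM, MgATP 1 mM, pCa 7. Cells perfused with low-K physiologic solution; step to 60 mV from −60 mV holding; TEA-isolated current. Drug applied by perfusion, DMSO 1:2000 final.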

[3] = test system: F11; experiment: Blockade of delayed rectifier potassium channel in mouse rat hybrid F11 cells at 45 uM by whole-cell patch clamp technique; summary of the method: as §1
[4] = test system: F11; experiment: Blockade of inward rectifier potassium channel in mouse rat hybrid F11 cells at 45 uM by whole-cell patch clamp technique
[5] = test system: F11; experiment: Blockade of inward rectifier potassium channel in mouse rat hybrid F11 cells at 36 uM by whole-cell patch clamp technique
[6] = test system: F11; experiment: Blockade of delayed rectifier potassium channel in mouse rat hybrid F11 cells at 36 uM by whole-cell patch clamp technique; summary of the method: as §1

Compound	Activity [2]	also measured
COc1ccc(/C=C\c2cc(O)cc(O)c2)cc1	70.4%	Activity [1]: Active
COc1cc(O)cc(CCc2ccc(O)cc2)c1	69%	–
Oc1ccc(/C=C/c2cc(O)cc(O)c2)cc1	42.9%	–
Oc1cc(CCc2ccc(OCc3ccccc3)cc2)cc(OCc2ccccc2)c1	50%	–
Oc1ccc(CCc2cc(O)cc(O)c2)cc1	52%	–
CC(C)=CCc1c(O)cc(CCc2ccc(O)cc2)cc1O	–	Activity [3]: 74%; Activity [4]: 50.1%
Oc1ccc(CCc2cc(O)cc(OCc3ccccc3)c2)cc1	89%	–
COc1ccc(CCc2cc(OC)cc(OC)c2)cc1	38.6%	–
CC(C)=CCOc1cc(O)cc(CCc2ccc(O)cc2)c1	–	Activity [5]: 53.7%; Activity [6]: 55.5%
Oc1cc(O)cc(CCc2ccc(OCc3ccccc3)cc2)c1	89%	–
COc1ccc(CCc2cc(O)cc(O)c2)cc1	89.4%	Activity [1]: Active
c1ccc(COc2ccc(CCc3cc(OCc4ccccc4)cc(OCc4ccccc4)c3)cc2)cc1	57%	–

Source: ChEMBL document CHEMBL1146504, “Resveratrol derivatives and their role as potassium channels modulators” (J Nat Prod, 2004)
